The values below come from article PMC4281931 (Anticancer research, 2013).

This experiment has as its target PARP-1 (poly ADP-ribose polymerase) (Homo sapiens, UniProt P09874). As to the kind of experiment: PARP-1 chemiluminescent assay kit. In kind it is biochemical. To be noted: read-out: % (inhibition at 21.35 μM). In a few lines:
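Human PARP-1 activity was measured with a chemiluminescent kit, run per the maker's protocol. PARP-1 incorporates biotinylated NAD into biotinyl-poly(ADP-ribose) on immobilized histone substrate. The biotinylated substrate was incubated with the test compound at several concentrations in assay buffer containing PARP-1 enzyme. The read-out was chemiluminescence.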

Sequence of PARP-1 (poly ADP-ribose polymerase) (P09874 2-1014): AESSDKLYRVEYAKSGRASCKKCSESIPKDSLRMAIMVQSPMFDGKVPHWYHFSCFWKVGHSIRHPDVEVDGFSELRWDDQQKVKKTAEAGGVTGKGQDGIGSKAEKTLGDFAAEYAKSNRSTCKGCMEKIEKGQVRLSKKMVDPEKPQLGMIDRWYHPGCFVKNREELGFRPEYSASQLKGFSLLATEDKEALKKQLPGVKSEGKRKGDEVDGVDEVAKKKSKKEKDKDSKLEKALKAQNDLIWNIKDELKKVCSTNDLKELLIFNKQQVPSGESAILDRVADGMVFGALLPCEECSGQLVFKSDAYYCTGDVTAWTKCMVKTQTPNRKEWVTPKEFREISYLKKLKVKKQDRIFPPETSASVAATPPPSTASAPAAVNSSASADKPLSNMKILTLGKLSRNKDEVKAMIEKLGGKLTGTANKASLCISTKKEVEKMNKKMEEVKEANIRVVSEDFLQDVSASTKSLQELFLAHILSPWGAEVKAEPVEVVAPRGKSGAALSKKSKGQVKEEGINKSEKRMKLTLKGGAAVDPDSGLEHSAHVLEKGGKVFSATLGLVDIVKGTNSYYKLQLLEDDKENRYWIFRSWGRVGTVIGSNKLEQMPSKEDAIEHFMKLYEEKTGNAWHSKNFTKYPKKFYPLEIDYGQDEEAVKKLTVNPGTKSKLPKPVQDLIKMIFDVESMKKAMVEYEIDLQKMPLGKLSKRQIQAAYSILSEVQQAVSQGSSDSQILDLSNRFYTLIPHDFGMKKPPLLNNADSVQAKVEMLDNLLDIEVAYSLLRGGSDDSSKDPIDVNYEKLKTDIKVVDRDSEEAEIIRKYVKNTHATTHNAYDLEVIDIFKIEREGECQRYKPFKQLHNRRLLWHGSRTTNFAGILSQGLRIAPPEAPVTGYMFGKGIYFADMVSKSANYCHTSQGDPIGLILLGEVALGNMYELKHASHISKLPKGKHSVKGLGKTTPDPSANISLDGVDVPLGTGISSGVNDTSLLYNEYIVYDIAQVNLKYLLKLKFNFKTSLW

As usually defined, the inhibition is the change of the read-out against control, counted positive when it falls. For the compound `O=C1C[C@@H](c2ccccc2)Oc2c(Cc3ccccc3O)c(O)c(Cc3ccccc3O)c(O)c21` [dichamanetin], the inhibition at 21.35 µM was 96.2%.
